# Measured values pooled from the literature.
# Each line is one published result; the experiments were not run side by side.
# Neuronal acetylcholine receptor; alpha9/alpha10: Neuronal acetylcholine receptor; alpha9/alpha10 (Homo sapiens, UniProt Q9GZZ6+Q9UGM1)
# CA2: Carbonic anhydrase 2 (CA2, Homo sapiens, UniProt P00918)
Structure (SMILES),target,read-out,action,method,setting,measurement,value
CCCNC(=O)c1ccc(N2CC[N+](CC)(CC)CC2)cc1,Neuronal acetylcholine receptor; alpha9/alpha10,ion current,agonist,two-electrode voltage clamp,oocytes,EC50,11 µM
COc1ccc2[nH]c3c(c2c1)CCN(C)CC3,Neuronal acetylcholine receptor; alpha9/alpha10,ion current,antagonist,two-electrode voltage clamp,oocytes,IC50,3.2 µM
CNC(=O)c1ccc(-c2cnn3ccc(C(=O)N(C)c4ccc(Cl)c(C(=O)O)c4)cc23)cc1,"STE20-like serine/threonine-protein kinase (SLK, Homo sapiens, UniProt Q9H2G2)",enzyme activity,inhibitor,,,IC50,> 30 µM
COc1ccc2c3c([nH]c2c1)CCN(C)CC3,Neuronal acetylcholine receptor; alpha9/alpha10,ion current,antagonist,two-electrode voltage clamp,oocytes,IC50,3 µM
COc1ccc(S(=O)(=O)Oc2cccc(C=NNC(=O)c3ccc(F)cc3)c2)cc1,CA2,enzyme activity,inhibitor,absorbance,,IC50,0.139 µM
COC(=O)c1cc(N(C)C(=O)c2ccn3ncc(-c4ccc(C(=O)O)cc4)c3c2)ccc1Cl,"cAMP-dependent protein kinase catalytic subunit alpha (PRKACA, Homo sapiens, UniProt P17612)",enzyme activity,inhibitor,,,IC50,> 30 µM
COc1ccc(S(=O)(=O)Oc2ccccc2C=NNC(=O)c2ccc(F)cc2)cc1,CA2,enzyme activity,inhibitor,absorbance,,IC50,0.156 µM
CNC(=O)c1ccc(-c2cnn3ccc(C(=O)N(C)c4ccc(Cl)c(C(=O)OC)c4)cc23)cc1,"Receptor tyrosine-protein kinase erbB-2 (ERBB2, Homo sapiens, UniProt P04626)",enzyme activity,inhibitor,,,IC50,> 30 µM
COc1ccc(S(=O)(=O)Oc2ccc(C=NNC(=O)c3ccc(F)cc3)cc2)cc1,CA2,enzyme activity,inhibitor,absorbance,,IC50,0.0974 µM
CC[N+]1(CC)CCN(c2ccc(NC(=O)c3cccc(C)n3)cc2)CC1,Neuronal acetylcholine receptor; alpha9/alpha10,ion current,agonist,two-electrode voltage clamp,oocytes,EC50,0.83 µM
